Reference: ChEMBL document CHEMBL1154428, “Cloning, nucleotide sequencing, and analysis of the AcrAB-TolC efflux pump of Enterobacter cloacae and determination of its involvement in antibiotic resistance in a clinical isolate” (2007)
In brackets after ≈: the same amount, converted by molar mass.

Tests used:
Enterobacter cloacae [1] = assay: Antibacterial activity against drug-resistant Enterobacter cloacae EcDC64 isolate expressing pBGS18 plasmid by broth microdilution method
Enterobacter cloacae [2] = assay: Antibacterial activity against drug-resistant Enterobacter cloacae EcDC64 isolate expressing AcrAB-TolC efflux pump by broth microdilution method; format: functional
In short: (§1)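 Broth microdilution MICs for detergents and dyes (SDS, sodium cholate, sodium deoxycholate, acriflavine, ethidium bromide, Triton X-100, crystal violet). E. cloacae inoculum 5 × 10^5 CFU/ml, incubated 16 to 20 h at 37°C. The MIC was the lowest concentration giving complete growth inhibition. The acrA knockout carries a kanamycin-resistance insertion made by Red-mediated recombination.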

Enterobacter cloacae [3] = assay: Antibacterial activity against drug-resistant AcrAB-TolC efflux pump deficient Enterobacter cloacae EcdeltaacrA isolate by broth microdilution method; format: functional
In short: as §1

Enterobacter cloacae [4] = assay: Antibacterial activity against drug-resistant AcrAB-TolC efflux pump deficient Enterobacter cloacae EcdeltaacrA isolate expressing pACYC184 plasmid by broth microdilution method; format: functional
In short: as §1

Enterobacter cloacae [5] = assay: Antibacterial activity against drug-resistant Enterobacter cloacae EcDC64 isolate expressing pAP3 plasmid containing Enterobacter aerogenes acrR gene by broth microdilution method
Enterobacter cloacae [6] = assay: Antibacterial activity against drug-resistant AcrAB-TolC efflux pump deficient Enterobacter cloacae EcdeltaacrA isolate expressing pAP2 plasmid containing Enterobacter cloacae acrA gene by broth microdilution method; format: functional
In short: as §1

Enterobacter cloacae [7] = assay: Antibacterial activity against drug-resistant AcrAB-TolC efflux pump deficient Enterobacter cloacae EcdeltaacrA isolate expressing pAP2 plasmid containing Enterobacter cloacae acrA gene by Etest; format: functional
Enterobacter cloacae [8] = assay: Antibacterial activity against drug-resistant Enterobacter cloacae EcDC64 isolate expressing AcrAB-TolC efflux pump in presence of 20 ug/ml efflux pump inhibitor Phe-Arg-beta-naphthylamide by Etest
Enterobacter cloacae [9] = assay: Antibacterial activity against drug-resistant AcrAB-TolC efflux pump deficient Enterobacter cloacae EcdeltaacrA isolate by Etest; format: functional
Enterobacter cloacae [10] = assay: Antibacterial activity against drug-resistant AcrAB-TolC efflux pump deficient Enterobacter cloacae EcdeltaacrA isolate expressing pAP3 plasmid containing Enterobacter aerogenes acrR gene by Etest; format: functional
Enterobacter cloacae [11] = assay: Antibacterial activity against drug-resistant AcrAB-TolC efflux pump deficient Enterobacter cloacae EcdeltaacrA isolate expressing pACYC184 plasmid by Etest; format: functional
Enterobacter cloacae [12] = assay: Antibacterial activity against drug-resistant AcrAB-TolC efflux pump deficient Enterobacter cloacae EcdeltaacrA isolate expressing pBGS18 plasmid by Etest; format: functional
Enterobacter cloacae [13] = assay: Antibacterial activity against drug-resistant Enterobacter cloacae EcDC64 isolate expressing AcrAB-TolC efflux pump by Etest; format: functional
Enterobacter cloacae [14] = assay: Antibacterial activity against drug-resistant AcrAB-TolC efflux pump deficient Enterobacter cloacae EcdeltaacrA isolate in presence of 20 ug/ml efflux pump inhibitor Phe-Arg-beta-naphthylamide by Etest; format: functional
Enterobacter cloacae [15] = assay: Antibacterial activity against drug-resistant Enterobacter cloacae EcDC64 isolate expressing pAP1 containing Escherichia coli ampD by Etest; format: functional
Enterobacter cloacae [16] = assay: Antibacterial activity against drug-resistant Enterobacter cloacae EcDC64 isolate expressing pBGS18 plasmid by standard disk diffusion method
Enterobacter cloacae [17] = assay: Antibacterial activity against drug-resistant AcrAB-TolC efflux pump deficient Enterobacter cloacae EcdeltaacrA isolate in presence of 20 ug/ml efflux pump inhibitor Phe-Arg-beta-naphthylamide by standard disk diffusion method; format: functional
In short: (§2)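 Standard disk diffusion on Mueller-Hinton agar with telithromycin, fusidic acid, novobiocin, nalidixic acid, rifampin and norfloxacin disks. The read-out is the inhibition zone diameter in mm. The acrA-deleted strain was complemented with acrA on pAP-2, and pACYC184 served as the empty vector.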

Enterobacter cloacae [18] = assay: Antibacterial activity against drug-resistant AcrAB-TolC efflux pump deficient Enterobacter cloacae EcdeltaacrA isolate by standard disk diffusion method; format: functional
In short: as §2

Enterobacter cloacae [19] = assay: Antibacterial activity against drug-resistant Enterobacter cloacae EcDC64 isolate expressing AcrAB-TolC efflux pump by standard disk diffusion method; format: functional
In short: as §2

Enterobacter cloacae [20] = assay: Antibacterial activity against drug-resistant AcrAB-TolC efflux pump deficient Enterobacter cloacae EcdeltaacrA isolate expressing pACYC184 plasmid by standard disk diffusion method; format: functional
In short: as §2

Enterobacter cloacae [21] = assay: Antibacterial activity against drug-resistant Enterobacter cloacae EcDC64 isolate expressing pAP3 plasmid containing Enterobacter aerogenes acrR gene by standard disk diffusion method
Enterobacter cloacae [22] = assay: Antibacterial activity against drug-resistant Enterobacter cloacae EcDC64 isolate expressing AcrAB-TolC efflux pump in presence of 20 ug/ml efflux pump inhibitor Phe-Arg-beta-naphthylamide by standard disk diffusion method; format: functional
In short: as §2

Enterobacter cloacae [23] = assay: Antibacterial activity against drug-resistant AcrAB-TolC efflux pump deficient Enterobacter cloacae EcdeltaacrA isolate expressing pAP2 plasmid containing Enterobacter cloacae acrA gene by standard disk diffusion method; format: functional
In short: as §2

Enterobacter cloacae [24] = system: Enterobacter cloacae
Enterobacter cloacae [25] = system: Enterobacter cloacae; remark: listed apart in the source
Enterobacter cloacae [26] = system: Enterobacter cloacae; remark: listed apart in the source
Enterobacter cloacae [27] = system: Enterobacter cloacae; remark: listed apart in the source
Enterobacter cloacae [28] = system: Enterobacter cloacae; remark: listed apart in the source
Enterobacter cloacae [29] = settings: EcDC64
Enterobacter cloacae [30] = system: Enterobacter cloacae; remark: listed apart in the source

Question: What does the source list for `C[n+]1c2cc(N)ccc2cc2ccc(N)cc21.[Cl-]` [EUFLAVINE]?
Answer: MIC (Enterobacter cloacae [1]): 128 µg/mL; MIC (Enterobacter cloacae [2]): 128 µg/mL; MIC (Enterobacter cloacae [3]): 16 µg/mL; MIC (Enterobacter cloacae [4]): 16 µg/mL; MIC (Enterobacter cloacae [5]): 32 µg/mL; MIC (Enterobacter cloacae [6]): 64 µg/mL

Question: How did the MIC (Enterobacter cloacae [1]) turn out when `CN(C)c1ccc(C(=C2C=CC(=[N+](C)C)C=C2)c2ccc(N(C)C)cc2)cc1.[Cl-]` [GENTIAN VIOLET] was run?
Answer: 4100 µg/mL

Question: And the MIC (Enterobacter cloacae [2])?
Answer: 4100 µg/mL

Question: And the MIC (Enterobacter cloacae [3])?
Answer: 512 µg/mL

Question: And the MIC (Enterobacter cloacae [4])?
Answer: 256 µg/mL

Question: What about the MIC (Enterobacter cloacae [5]) of the same molecule?
Answer: 1020 µg/mL

Question: And the MIC (Enterobacter cloacae [6])?
Answer: 1020 µg/mL

Question: How did the MIC (Enterobacter cloacae [1]) turn out when `CC[n+]1c(-c2ccccc2)c2cc(N)ccc2c2ccc(N)cc21.[Br-]` [HOMIDIUM BROMIDE] was run?
Answer: 2050 µg/mL

Question: What about the MIC (Enterobacter cloacae [2]) of the same molecule?
Answer: 2050 µg/mL

Question: What about the MIC (Enterobacter cloacae [3]) of the same molecule?
Answer: 128 µg/mL

Question: And the MIC (Enterobacter cloacae [4])?
Answer: 64 µg/mL

Question: And the MIC (Enterobacter cloacae [5])?
Answer: 256 µg/mL

Question: What about the MIC (Enterobacter cloacae [6]) of the same molecule?
Answer: 1020 µg/mL

Question: Which MIC (Enterobacter cloacae [7]) does the source give for `C[C@@H](O)[C@H]1C(=O)N2C(C(=O)O)=C(SCCNC=N)C[C@H]12` [IMIPENEM ANHYDROUS] here?
Answer: > 32 µg/mL

Question: What about the MIC (Enterobacter cloacae [8]) of the same molecule?
Answer: 32 µg/mL

Question: What about the MIC (Enterobacter cloacae [9]) of the same molecule?
Answer: 24 µg/mL (≈ 80.2 µM)

Question: What about the MIC (Enterobacter cloacae [10]) of the same molecule?
Answer: 24 µg/mL (≈ 80.2 µM)

Question: And the MIC (Enterobacter cloacae [11])?
Answer: > 32 µg/mL

Question: What about the MIC (Enterobacter cloacae [12]) of the same molecule?
Answer: > 32 µg/mL

Question: What about the MIC (Enterobacter cloacae [13]) of the same molecule?
Answer: > 32 µg/mL

Question: And the MIC (Enterobacter cloacae [14])?
Answer: 6 µg/mL

Question: What about the MIC (Enterobacter cloacae [15]) of the same molecule?
Answer: 2 µg/mL (≈ 6.68 µM)

Question: For `C[C@@H](O)[C@H]1C(=O)N2C(C(=O)O)=C(S[C@@H]3CN[C@H](C(=O)N(C)C)C3)[C@H](C)[C@H]12` [MEROPENEM], which MIC (Enterobacter cloacae [7]) is on record?
Answer: > 32 µg/mL

Question: And the MIC (Enterobacter cloacae [8])?
Answer: 32 µg/mL

Question: What about the MIC (Enterobacter cloacae [9]) of the same molecule?
Answer: 24 µg/mL (≈ 62.6 µM)

Question: And the MIC (Enterobacter cloacae [10])?
Answer: 24 µg/mL (≈ 62.6 µM)

Question: What about the MIC (Enterobacter cloacae [11]) of the same molecule?
Answer: > 32 µg/mL

Question: And the MIC (Enterobacter cloacae [12])?
Answer: > 32 µg/mL

Question: What about the MIC (Enterobacter cloacae [13]) of the same molecule?
Answer: > 32 µg/mL

Question: And the MIC (Enterobacter cloacae [14])?
Answer: 1 µg/mL

Question: What about the MIC (Enterobacter cloacae [15]) of the same molecule?
Answer: 0.75 µg/mL (≈ 1.96 µM)

Question: For `CCCCCCCCCCCCOS(=O)(=O)[O-].[Na+]` [SODIUM LAURYL SULFATE], which MIC (Enterobacter cloacae [1]) is on record?
Answer: 8190 µg/mL

Question: And the MIC (Enterobacter cloacae [2])?
Answer: 8190 µg/mL

Question: What about the MIC (Enterobacter cloacae [3]) of the same molecule?
Answer: 256 µg/mL

Question: What about the MIC (Enterobacter cloacae [4]) of the same molecule?
Answer: 128 µg/mL

Question: What about the MIC (Enterobacter cloacae [5]) of the same molecule?
Answer: 1020 µg/mL

Question: What about the MIC (Enterobacter cloacae [6]) of the same molecule?
Answer: 4100 µg/mL

Question: Which “inhibition zone (IZ)” value (Enterobacter cloacae [16]) does the source give for `CC[C@H]1OC(=O)[C@H](C)C(=O)[C@H](C)[C@@H](O[C@@H]2O[C@H](C)C[C@H](N(C)C)[C@H]2O)[C@](C)(OC)C[C@@H](C)C(=O)[C@H](C)[C@H]2N(CCCCn3cnc(-c4cccnc4)c3)C(=O)O[C@]12C` [TELITHROMYCIN] here?
Answer: 10 mm

Question: And the “inhibition zone (IZ)” value (Enterobacter cloacae [17])?
Answer: 34 mm

Question: And the “inhibition zone (IZ)” value (Enterobacter cloacae [18])?
Answer: 19 mm

Question: What about the “inhibition zone (IZ)” value (Enterobacter cloacae [19]) of the same molecule?
Answer: 9 mm

Question: What about the “inhibition zone (IZ)” value (Enterobacter cloacae [20]) of the same molecule?
Answer: 18 mm

Question: What about the “inhibition zone (IZ)” value (Enterobacter cloacae [21]) of the same molecule?
Answer: 12 mm

Question: And the “inhibition zone (IZ)” value (Enterobacter cloacae [22])?
Answer: 32 mm

Question: And the “inhibition zone (IZ)” value (Enterobacter cloacae [23])?
Answer: 13 mm

Question: Which MIC (Enterobacter cloacae [24]) does the source give for GENTAMICIN here?
Answer: 1 µg/mL

Question: And the MIC (Enterobacter cloacae [25])?
Answer: 0.25 µg/mL

Question: And the MIC (Enterobacter cloacae [26])?
Answer: 0.125 µg/mL

Question: And the MIC (Enterobacter cloacae [27])?
Answer: 0.094 µg/mL

Question: And the MIC (Enterobacter cloacae [28])?
Answer: 1 µg/mL

Question: And the MIC (Enterobacter cloacae [29])?
Answer: 1.5 µg/mL

Question: What about the MIC (Enterobacter cloacae [30]) of the same molecule?
Answer: 0.125 µg/mL
